Assay results taken from ChEMBL document CHEMBL2062453, “Lead optimization through VLAK protocol: new annelated pyrrolo-pyrimidine derivatives as antitumor agents” (2012).

Experiments:
Type in all cases: functional
[1] = tested on: NCI-H226; test: Cytotoxicity against human NCI-H226 cells after 48 hrs by SRB assay; conditions: NCI-H226, 48 h; for TGI: read-out: pTGI (converted)
In short: (§1)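 Five-dose screen, 10-fold or ½-log dilutions, compound stock in DMSO. Cells were in RPMI 1640 with 5% FBS and 2 mM glutamine at 5000–40,000 cells/well, preincubated 24 h, 37 °C, 5% CO₂, with a time-zero plate TCA-fixed. After 48 h drug exposure, cells were TCA-fixed and stained with 0.4% SRB, read at 515 nm. GI50, TGI and LC50 were derived from time-zero, control and test absorbances.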

[2] = tested on: DU-145; test: Cytotoxicity against human DU145 cells after 48 hrs by SRB assay; conditions: DU-145, 48 h; for TGI: read-out: pTGI (converted)
In short: (§2)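 NCI 60-cell five-dose screen. Cells grown in RPMI 1640 with 5% FBS and 2 mM glutamine, plated at 5000–40,000 cells/well, and preincubated 24 h at 37 °C in 5% CO2. Time-zero plates fixed with TCA. Five serial dilutions of DMSO stock added, then 48 h exposure. TCA fixation, 0.4% SRB staining, absorbance read at 515 nm. GI50 from [(Ti−Tz)/(C−Tz)]×100 = 50.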

[3] = tested on: HCT-15; test: Cytotoxicity against human HCT15 cells after 48 hrs by SRB assay; conditions: HCT-15, 48 h; for TGI: read-out: pTGI (converted); in short: as §2
[4] = tested on: HL-60(TB); test: Cytotoxicity against human HL-60(TB) cells after 48 hrs by SRB assay; conditions: HL-60, 48 h; for CC50: read-out: pLC50 (the source's name) (converted); for TGI: read-out: pTGI (converted)
In short: (§3)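 NCI 60-line five-dose screen. Cells are grown in RPMI 1640 with 5% FBS and 2 mM glutamine, plated at 5000–40,000 cells/well, and preincubated 24 h at 37 °C in 5% CO2. Compound is dissolved in DMSO and given at five concentrations (10-fold or ½-log dilutions) for 48 h. Cells are TCA-fixed (HL-60(TB), suspension: 16% final; HOP92, adherent: 10% final), SRB-stained and read at 515 nm. GI50 comes from [(Ti−Tz)/(C−Tz)]×100 = 50.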

[5] = tested on: SNB-75; test: Cytotoxicity against human SNB75 cells after 48 hrs by SRB assay; conditions: SNB-75, 48 h; for TGI: read-out: pTGI (converted); in short: as §1
[6] = tested on: MDA-MB-435; test: Cytotoxicity against human MDA-MB-435 cells after 48 hrs by SRB assay; conditions: MDA-MB-435, 48 h; for TGI: read-out: pTGI (converted); in short: as §2
[7] = tested on: NCI-H522; test: Cytotoxicity against human NCI-H522 cells after 48 hrs by SRB assay; conditions: NCI-H522, 48 h; in short: as §1
[8] = tested on: NCI-H460; test: Cytotoxicity against human NCI-H460 cells after 48 hrs by SRB assay; conditions: NCI-H460, 48 h; for TGI: read-out: pTGI (converted); in short: as §1
[9] = tested on: MDA-MB-231; test: Cytotoxicity against human MDA-MB-231 cells after 48 hrs by SRB assay; conditions: MDA-MB-231, 48 h; for TGI: read-out: pTGI (converted); in short: as §2
[10] = tested on: SF-539; test: Cytotoxicity against human SF539 cells after 48 hrs by SRB assay; conditions: SF-539, 48 h; for TGI: read-out: pTGI (converted); in short: as §1
[11] = tested on: EKVX; test: Cytotoxicity against human EKVX cells after 48 hrs by SRB assay; conditions: for TGI: read-out: pTGI (converted); in short: as §2
[12] = tested on: MCF7; test: Cytotoxicity against human MCF7 cells after 48 hrs by SRB assay; conditions: MCF7, 48 h; for TGI: read-out: pTGI (converted); in short: as §2
[13] = tested on: U-251; test: Cytotoxicity against human U251 cells after 48 hrs by SRB assay; conditions: U-251, 48 h; for TGI: read-out: pTGI (converted)
In short: (§4)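 NCI 60-panel five-dose screen. Cells in RPMI 1640 with 5% FBS and 2 mM glutamine, plated at 5000–40,000 cells/well and preincubated 24 h at 37 °C under 5% CO2. Five 10-fold or half-log dilutions were added from a DMSO stock for 48 h. Cells were TCA-fixed (SR settled cells: 16% final), SRB-stained and read at 515 nm. GI50 was taken where (Ti−Tz)/(C−Tz)×100 = 50.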

[14] = tested on: OVCAR-4; test: Cytotoxicity against human OVCAR4 cells after 48 hrs by SRB assay; conditions: OVCAR-4, 48 h; for TGI: read-out: pTGI (converted); in short: as §1
[15] = tested on: SF-295; test: Cytotoxicity against human SF295 cells after 48 hrs by SRB assay; conditions: SF-295, 48 h; for TGI: read-out: pTGI (converted); in short: as §1
[16] = tested on: SNB-19; test: Cytotoxicity against human SNB19 cells after 48 hrs by SRB assay; conditions: SNB-19, 48 h; for TGI: read-out: pTGI (converted); in short: as §1
[17] = tested on: HCT-116; test: Cytotoxicity against human HCT116 cells after 48 hrs by SRB assay; conditions: HCT-116, 48 h; for TGI: read-out: pTGI (converted); in short: as §2
[18] = tested on: NCI-H23; test: Cytotoxicity against human NCI-H23 cells after 48 hrs by SRB assay; conditions: NCI-H23, 48 h; for TGI: read-out: pTGI (converted); in short: as §1
[19] = tested on: HOP-92; test: Cytotoxicity against human HOP92 cells after 48 hrs by SRB assay; conditions: HOP-92, 48 h; in short: as §3
[20] = tested on: A498; test: Cytotoxicity against human A498 cells after 48 hrs by SRB assay; conditions: A498, 48 h; for TGI: read-out: pTGI (converted); in short: as §2
[21] = tested on: UACC-62; test: Cytotoxicity against human UACC62 cells after 48 hrs by SRB assay; conditions: UACC-62, 48 h; for TGI: read-out: pTGI (converted); in short: as §4
[22] = tested on: CCRF-CEM; test: Cytotoxicity against human CCRF-CEM cells after 48 hrs by SRB assay; conditions: for TGI: read-out: pTGI (converted); in short: as §2
[23] = tested on: TK-10; test: Cytotoxicity against human TK10 cells after 48 hrs by SRB assay; conditions: TK-10, 48 h; for TGI: read-out: pTGI (converted); in short: as §4
[24] = tested on: ACHN; test: Cytotoxicity against human ACHN cells after 48 hrs by SRB assay; conditions: for CC50: read-out: pLC50 (the source's name) (converted); for TGI: read-out: pTGI (converted); in short: as §2
[25] = tested on: RXF 393; test: Cytotoxicity against human RXF393 cells after 48 hrs by SRB assay; conditions: RXF 393, 48 h; for TGI: read-out: pTGI (converted); in short: as §1

## CSC1=Nc2c(c(C)c(-c3ccccc3)n2CCCCl)C2=NC(=O)CN12
[1]
  GI50: 11 µM
  LC50: 81.3 µM
  TGI: 29.5 µM
[2]
  GI50: 11.5 µM
  LC50: 61.7 µM
  TGI: 26.9 µM
[3]
  GI50: 4.07 µM
  LC50: > 100 µM
  TGI: 21.4 µM
[4]
  GI50: 3.39 µM
  CC50: > 100 µM
  TGI: > 100 µM
[5]
  GI50: 2.82 µM
  LC50: 67.6 µM
  TGI: 11.7 µM
[6]
  GI50: 2.04 µM
  LC50: 17.4 µM
  TGI: 4.68 µM
[7]
  GI50: 3.89 µM
[7]; read-out: pLC50 (the source's name) (converted)
  CC50: 75.9 µM
[7]; read-out: pTGI (converted)
  TGI: 19.1 µM
[8]
  GI50: 3.72 µM
  LC50: 56.2 µM
  TGI: 15.1 µM
[9]
  GI50: 5.62 µM
  LC50: 77.6 µM
  TGI: 24 µM
[10]
  GI50: 3.39 µM
  LC50: 39.8 µM
  TGI: 14.1 µM
[11]
  GI50: 6.92 µM
  LC50: > 100 µM
  TGI: 30.9 µM
[12]
  GI50: 3.39 µM
  LC50: 77.6 µM
  TGI: 16.6 µM
[13]
  GI50: 3.89 µM
  LC50: 53.7 µM
  TGI: 16.2 µM
[14]
  GI50: 6.76 µM
  LC50: > 100 µM
  TGI: 44.7 µM
[15]
  GI50: 4.07 µM
  LC50: > 100 µM
  TGI: 26.9 µM
[16]
  GI50: 3.98 µM
  LC50: 45.7 µM
  TGI: 17.8 µM
[17]
  GI50: 3.16 µM
  LC50: > 100 µM
  TGI: 47.9 µM
[18]
  GI50: 8.32 µM
  LC50: > 100 µM
  TGI: 46.8 µM
[19]
  GI50: 11.5 µM
  LC50: > 100 µM
[19]; read-out: pTGI (converted)
  TGI: 37.2 µM
[20]
  GI50: 3.89 µM
  LC50: 53.7 µM
  TGI: 15.1 µM
[21]
  GI50: 2.09 µM
  LC50: 38 µM
  TGI: 11.5 µM
[22]
  GI50: 5.13 µM
  LC50: > 100 µM
  TGI: > 100 µM
[23]
  GI50: 8.51 µM
  LC50: > 100 µM
  TGI: 77.6 µM
[24]
  GI50: 9.55 µM
  CC50: > 100 µM
  TGI: 38 µM
[25]
  GI50: 11.2 µM
  LC50: 79.4 µM
  TGI: 29.5 µM

## CSC1=Nc2c(c(C)c(-c3ccccc3)n2CCCN2CCCCC2)C2=NC(=O)CC(C)N12 (stereo not given)
[1]
  GI50: 3.55 µM
  LC50: > 100 µM
  TGI: > 100 µM
[2]
  GI50: 3.39 µM
  LC50: > 100 µM
  TGI: 27.5 µM
[3]
  GI50: 4.47 µM
  LC50: > 100 µM
  TGI: 28.2 µM
[4]
  GI50: 1.82 µM
  CC50: 8.32 µM
  TGI: 3.89 µM
[5]
  GI50: 2.69 µM
  LC50: > 100 µM
  TGI: 21.9 µM
[6]
  GI50: 2.88 µM
  LC50: 58.9 µM
  TGI: 10.5 µM
[8]
  GI50: 3.24 µM
  LC50: 67.6 µM
  TGI: 12 µM
[9]
  GI50: 1.82 µM
  LC50: > 100 µM
  TGI: 9.55 µM
[10]
  GI50: 6.46 µM
  LC50: > 100 µM
  TGI: 87.1 µM
[11]
  GI50: 3.02 µM
  LC50: > 100 µM
  TGI: 20 µM
[12]
  GI50: 2.88 µM
  LC50: 61.7 µM
  TGI: 11.2 µM
[13]
  GI50: 2.45 µM
  LC50: 33.9 µM
  TGI: 11.2 µM
[14]
  GI50: 2.57 µM
  LC50: > 100 µM
  TGI: 17.8 µM
[15]
  GI50: 2.57 µM
  LC50: 69.2 µM
  TGI: 10.2 µM
[16]
  GI50: 2.95 µM
  LC50: > 100 µM
  TGI: > 100 µM
[17]
  GI50: 2.4 µM
  LC50: > 100 µM
  TGI: > 100 µM
[18]
  GI50: 2.95 µM
  LC50: > 100 µM
  TGI: > 100 µM
[19]
  LC50: > 100 µM
[20]
  GI50: 3.16 µM
  LC50: > 100 µM
  TGI: 9.12 µM
[21]
  GI50: 2.82 µM
  LC50: 38 µM
  TGI: 14.1 µM
[22]
  GI50: 2.69 µM
  LC50: > 100 µM
  TGI: 12 µM
[23]
  GI50: 2.88 µM
  LC50: > 100 µM
  TGI: 9.33 µM
[24]
  GI50: 3.02 µM
  CC50: > 100 µM
  TGI: 22.4 µM
[25]
  GI50: 1.51 µM
  LC50: 25.1 µM
  TGI: 4.68 µM
